Published values of several laboratories.
Lines come from different studies, so protocols differ.
Target: Serine/threonine-protein kinase ULK2 (ULK2, Homo sapiens, UniProt Q8IYT8)
One construct used (Q8IYT8 1-1036): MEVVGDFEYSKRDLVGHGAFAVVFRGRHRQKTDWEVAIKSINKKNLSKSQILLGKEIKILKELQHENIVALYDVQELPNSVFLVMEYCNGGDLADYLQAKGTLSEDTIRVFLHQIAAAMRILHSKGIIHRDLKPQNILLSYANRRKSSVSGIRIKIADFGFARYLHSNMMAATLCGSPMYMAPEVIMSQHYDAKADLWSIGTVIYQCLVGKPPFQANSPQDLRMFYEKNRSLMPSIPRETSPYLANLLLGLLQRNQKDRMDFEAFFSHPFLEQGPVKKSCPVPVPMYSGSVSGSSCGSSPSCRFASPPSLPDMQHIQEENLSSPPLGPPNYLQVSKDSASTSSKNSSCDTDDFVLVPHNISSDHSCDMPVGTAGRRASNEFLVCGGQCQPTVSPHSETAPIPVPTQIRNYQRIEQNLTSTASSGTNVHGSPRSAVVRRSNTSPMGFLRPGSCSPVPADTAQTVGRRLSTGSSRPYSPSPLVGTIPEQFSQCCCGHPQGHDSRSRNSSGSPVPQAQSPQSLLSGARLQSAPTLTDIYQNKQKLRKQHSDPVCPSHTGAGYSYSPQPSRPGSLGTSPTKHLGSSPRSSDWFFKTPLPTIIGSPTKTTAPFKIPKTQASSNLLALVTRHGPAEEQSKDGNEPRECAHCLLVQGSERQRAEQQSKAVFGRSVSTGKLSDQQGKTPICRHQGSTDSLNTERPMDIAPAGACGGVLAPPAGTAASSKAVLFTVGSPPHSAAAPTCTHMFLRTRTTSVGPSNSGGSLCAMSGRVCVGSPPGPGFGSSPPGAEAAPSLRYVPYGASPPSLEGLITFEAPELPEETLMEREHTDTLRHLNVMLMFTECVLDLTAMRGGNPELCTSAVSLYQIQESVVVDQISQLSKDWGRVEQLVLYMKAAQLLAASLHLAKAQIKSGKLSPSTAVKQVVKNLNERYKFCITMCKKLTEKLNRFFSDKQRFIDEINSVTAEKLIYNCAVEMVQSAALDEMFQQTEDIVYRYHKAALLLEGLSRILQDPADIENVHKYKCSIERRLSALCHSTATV

Compound	assay	conditions	measurement	result
Cc1ccc(NC(=O)c2ccnc(C(F)(F)F)c2)cc1-c1cc(OCCO)nc(N2CCOCC2)c1	binding	1 µM	remaining binding	100%
C#Cc1cc(-c2cc(Nc3nc(N[C@@H](C)c4ccc(F)cn4)ncc3Cl)n[nH]2)ccc1C=O	enzyme activity, inhibitor	0.2 µM	inhibition	5.21%
COc1ccc2oc(-c3ccc4nc(N)oc4c3)c/c(=N\c3ccccc3NC(=O)CCN)c2c1	binding	1 µM	remaining binding	106%
CN1CCN(C(=O)c2ccc(NC(=O)Nc3ccc(N(C)c4ccnc(Nc5ccc(CS(C)(=O)=O)cc5)n4)cc3)cc2)CC1	binding	1 µM	remaining binding	78%
C=CC(=O)N1CCC[C@@H](n2nc(-c3ccc(Oc4ccccc4)cc3)c3c(N)ncnc32)C1	enzyme activity, inhibitor	1 µM	inhibition	13%
CCCCC(=O)Nc1ccc(-c2ccc3ncn(CCC)c(=O)c3c2)cn1	binding, competition with immobilised ligand	0.5 µM	remaining binding	100%
C=CC(=O)N1CCC([C@@H]2CCNc3c(C(N)=O)c(-c4ccc(Oc5ccccc5)cc4)nn32)CC1	enzyme activity, inhibitor	1 µM	inhibition	8%
N#Cc1ccc(NC(=O)Nc2ccccc2)cc1	cell-free assay, competition with immobilised ligand	25 µM	remaining binding	86%
